Laboratory results as given in ChEMBL document CHEMBL2331506, “Design, synthesis, antiviral and cytostatic evaluation of novel isoxazolidine nucleotide analogues with a carbamoyl linker” (Bioorg Med Chem, 2013).
Active and inactive are the calls of the source. The rule behind the calls is not given here.

Columns and labels:
Felid alphaherpesvirus 1 = experiment: Antiviral activity against Feline herpes virus infected in cat CRFK cells assessed as reduction of virus-induced cytopathogenicity at 250 uM; assay type: functional, organism-based
[1] = tested on: Respiratory syncytial virus; experiment: Antiviral activity against Respiratory syncytial virus long infected in human HeLa cells assessed as reduction of virus-induced cytopathogenicity at 250 uM; assay type: functional, organism-based
Summary of the method: (§1)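 Confluent monolayers (HEL fibroblasts, Vero, or HeLa cells as listed) were infected with 100 CCID50 of virus in the presence of varying compound concentrations. Virus-induced cytopathicity or plaque formation was scored once cytopathicity was complete in untreated infected controls. EC50 was taken as the concentration reducing cytopathogenicity or plaque formation by 50%.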

Influenza A virus [2] = experiment: Antiviral activity against Influenza A virus H3N2 infected in dog MDCK cells assessed as reduction of virus-induced cytopathogenicity at 250 uM; assay type: functional, organism-based
Summary of the method: (§2)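 Confluent cell monolayers were infected with 100 CCID50 of virus while exposed to varying compound concentrations. Cytopathicity was scored once it was complete in untreated infected controls. EC50 was taken as the concentration that reduced virus-induced cytopathogenicity by 50%.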

Human respirovirus 3 = experiment: Antiviral activity against Parainfluenza virus 3 infected in african green monkey Vero cells assessed as reduction of virus-induced cytopathogenicity at 250 uM; assay type: functional, organism-based; summary of the method: as §1
[3] = tested on: Mammalian orthoreovirus 1; experiment: Antiviral activity against Reovirus 1 infected in african green monkey Vero cells assessed as reduction of virus-induced cytopathogenicity at 250 uM; assay type: functional, organism-based; summary of the method: as §1
Feline coronavirus = experiment: Antiviral activity against Feline coronavirus infected in cat CRFK cells assessed as reduction of virus-induced cytopathogenicity at 250 uM; assay type: functional, organism-based
[4] = Cytotoxicity against cat CRFK cells assessed as alteration of cell morphology up to 100 uM by microscopic analysis; assay type: cell-based, Felis catus
Summary of the method: (§3)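 Uninfected host-cell cultures were exposed to compound and examined by microscopy. Cytotoxicity was expressed as the minimum cytotoxic concentration (MCC) causing a microscopically detectable alteration of normal cell morphology.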

[5] = tested on: Vesicular stomatitis virus; experiment: Antiviral activity against Vesicular stomatitis virus infected in human HEL cells assessed as reduction of virus-induced cytopathogenicity at 250 uM; assay type: functional, organism-based; summary of the method: as §2
MDCK = experiment: Cytotoxicity against dog MDCK cells assessed as alteration of cell morphology up to 100 uM by microscopic analysis; assay type: cell-based, Canis lupus familiaris; summary of the method: as §3
Human alphaherpesvirus 1 [6] = experiment: Antiviral activity against thymidine kinase-deficient, ACV-resistant Herpes simplex virus 1 KOS infected in human HEL cells assessed as reduction of virus-induced cytopathogenicity at 250 uM; assay type: functional, organism-based; summary of the method: as §2
Vero = experiment: Cytotoxicity against african green monkey Vero cells assessed as alteration of cell morphology up to 100 uM by microscopic analysis; assay type: cell-based; conditions: chlorocebus sabaeus; summary of the method: as §3
Human alphaherpesvirus 2 = experiment: Antiviral activity against Herpes simplex virus 2 G infected in human HEL cells assessed as reduction of virus-induced cytopathogenicity at 250 uM; assay type: functional, organism-based; conditions: strain G; summary of the method: as §1
HeLa = experiment: Cytotoxicity against human HeLa cells assessed as alteration of cell morphology up to 100 uM by microscopic analysis; assay type: cell-based; summary of the method: as §3
HEL = experiment: Cytotoxicity against human HEL cells assessed as alteration of cell morphology up to 100 uM by microscopic analysis; assay type: cell-based; summary of the method: as §3
Influenza B virus = experiment: Antiviral activity against Influenza B virus infected in dog MDCK cells assessed as reduction of virus-induced cytopathogenicity at 250 uM; assay type: functional, organism-based; summary of the method: as §2
[7] = tested on: Vesicular stomatitis virus; experiment: Antiviral activity against Vesicular stomatitis virus infected in human HeLa cells assessed as reduction of virus-induced cytopathogenicity at 250 uM; assay type: functional, organism-based; summary of the method: as §2
Punta Toro virus = experiment: Antiviral activity against Punta Toro virus infected in african green monkey Vero cells assessed as reduction of virus-induced cytopathogenicity at 250 uM; assay type: functional, organism-based; summary of the method: as §1
Human alphaherpesvirus 1 [8] = experiment: Antiviral activity against Herpes simplex virus 1 KOS infected in human HEL cells assessed as reduction of virus-induced cytopathogenicity at 250 uM; assay type: functional, organism-based; summary of the method: as §1
Coxsackievirus B4 = experiment: Antiviral activity against Coxsackievirus B4 infected in african green monkey Vero cells assessed as reduction of virus-induced cytopathogenicity at 250 uM; assay type: functional, organism-based; summary of the method: as §1
[9] = tested on: Human immunodeficiency virus 1; experiment: Antiviral activity against Human immunodeficiency virus 1 3B infected in human CEM cells assessed as reduction of virus-induced giant cell formation at 250 uM after 4 to 5 days; assay type: functional, organism-based; conditions: CCRF-CEM
Summary of the method: (§4)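 CEM cells at 3 × 10^5 cells/mL were infected with HIV at 100 CCID50 per mL in the presence of compound dilutions. They were held 4–5 days at 37 °C in humidified CO2. Syncytium (giant cell) formation was scored microscopically, and EC50 was taken as the concentration inhibiting giant cell formation by 50%.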

[10] = tested on: Human immunodeficiency virus 2; experiment: Antiviral activity against Human immunodeficiency virus 2 ROD infected in human CEM cells assessed as reduction of virus-induced giant cell formation at 250 uM after 4 to 5 days; assay type: functional, organism-based; conditions: CCRF-CEM; summary of the method: as §4
Influenza A virus [11] = experiment: Antiviral activity against Influenza A virus H1N1 infected in dog MDCK cells assessed as reduction of virus-induced cytopathogenicity at 250 uM; assay type: functional, organism-based; summary of the method: as §2
Sindbis virus = experiment: Antiviral activity against Sindbis virus infected in african green monkey Vero cells assessed as reduction of virus-induced cytopathogenicity at 250 uM; assay type: functional, organism-based; summary of the method: as §1

Structure (SMILES)	inhibition (Felid alphaherpesvirus 1)	inhibition [1]	inhibition (Influenza A virus [2])	inhibition (Human respirovirus 3)	inhibition [3]	inhibition (Feline coronavirus)	Activity [4]	inhibition [5]	Activity (MDCK)	inhibition (Human alphaherpesvirus 1 [6])	Activity (Vero)	inhibition (Human alphaherpesvirus 2)	Activity (HeLa)	Activity (HEL)	inhibition (Influenza B virus)	inhibition [7]	inhibition (Punta Toro virus)	inhibition (Human alphaherpesvirus 1 [8])	inhibition (Coxsackievirus B4)	inhibition [9]	other results
CCOP(=O)(OCC)[C@@H]1C[C@H](C(=O)Nc2ccc(F)cc2)ON1C (mixture of isomers)	inactive	inactive	inactive	inactive	inactive	inactive	Non-toxic	inactive	Non-toxic	inactive	Non-toxic	inactive	Non-toxic	Non-toxic	inactive	inactive	inactive	inactive	inactive	inactive	inhibition [10]: inactive; inhibition (Influenza A virus [11]): inactive; inhibition (Sindbis virus): inactive
CCOP(=O)(OCC)[C@H]1C[C@H](C(=O)Nc2ccc(F)cc2F)ON1C (mixture of isomers)	inactive	inactive	inactive	inactive	inactive	inactive	Non-toxic	inactive	Non-toxic	inactive	Non-toxic	inactive	Non-toxic	Non-toxic	inactive	inactive	inactive	inactive	inactive	inactive	inhibition [10]: inactive; inhibition (Influenza A virus [11]): inactive; inhibition (Sindbis virus): inactive
CCOP(=O)(OCC)[C@@H]1C[C@H](C(=O)Nc2ccc(F)cc2F)ON1C (mixture of isomers)	inactive	inactive	inactive	inactive	inactive	inactive	Non-toxic	inactive	Non-toxic	inactive	Non-toxic	inactive	Non-toxic	Non-toxic	inactive	inactive	inactive	inactive	inactive	inactive	inhibition [10]: inactive; inhibition (Influenza A virus [11]): inactive; inhibition (Sindbis virus): inactive
CCOP(=O)(OCC)[C@H]1C[C@H](C(=O)Nc2ccccc2Br)ON1C (mixture of isomers)	inactive	inactive	inactive	inactive	inactive	inactive	Non-toxic	inactive	Non-toxic	inactive	Non-toxic	inactive	Non-toxic	Non-toxic	inactive	inactive	inactive	inactive	inactive	inactive	inhibition [10]: inactive; inhibition (Influenza A virus [11]): inactive; inhibition (Sindbis virus): inactive
CCOP(=O)(OCC)[C@@H]1C[C@H](C(=O)Nc2ccccc2Br)ON1C (mixture of isomers)	inactive	inactive	inactive	inactive	inactive	inactive	Non-toxic	inactive	Non-toxic	inactive	Non-toxic	inactive	Non-toxic	Non-toxic	inactive	inactive	inactive	inactive	inactive	inactive	inhibition [10]: inactive; inhibition (Influenza A virus [11]): inactive; inhibition (Sindbis virus): inactive
CCOP(=O)(OCC)[C@@H]1C[C@H](C(=O)Nc2cccc(Br)c2)ON1C (mixture of isomers)	inactive	inactive	inactive	inactive	inactive	inactive	Non-toxic	inactive	Non-toxic	inactive	Non-toxic	inactive	Non-toxic	Non-toxic	inactive	inactive	inactive	inactive	inactive	inactive	inhibition [10]: inactive; inhibition (Influenza A virus [11]): inactive; inhibition (Sindbis virus): inactive
CCOP(=O)(OCC)[C@@H]1C[C@H](C(=O)Nc2ccccc2[N+](=O)[O-])ON1C (mixture of isomers)	inactive	inactive	inactive	inactive	inactive	inactive	Non-toxic	inactive	Non-toxic	inactive	Non-toxic	inactive	Non-toxic	Non-toxic	inactive	inactive	inactive	inactive	inactive	inactive	inhibition [10]: inactive; inhibition (Influenza A virus [11]): inactive; inhibition (Sindbis virus): inactive
CCOP(=O)(OCC)[C@@H]1C[C@@H](C(=O)Nc2ccccc2Cl)ON1C (racemic)	inactive	inactive	inactive	inactive	inactive	inactive	Non-toxic	inactive	Non-toxic	inactive	Non-toxic	inactive	Non-toxic	Non-toxic	inactive	inactive	inactive	inactive	inactive	inactive	inhibition [10]: inactive; inhibition (Influenza A virus [11]): inactive; inhibition (Sindbis virus): inactive
